Experimental data published in ChEMBL document CHEMBL1145033, “2-Amino-3-benzoylthiophene allosteric enhancers of A1 adenosine agonist binding: new 3, 4-, and 5-modifications” (J Med Chem, 2003).

Assays:
[1] = target: T1, Adenosine receptor A1 (Homo sapiens) (UniProt P30542); assay: Dissociation of [3H]N6-cyclohexyladenosine ([3H]CHA) from CHO-K1 membrane expressing human adenosine A1 receptor after treatment with allosteric enhancer at 100 uM and (R)-PIA
T1 sequence (whole entry): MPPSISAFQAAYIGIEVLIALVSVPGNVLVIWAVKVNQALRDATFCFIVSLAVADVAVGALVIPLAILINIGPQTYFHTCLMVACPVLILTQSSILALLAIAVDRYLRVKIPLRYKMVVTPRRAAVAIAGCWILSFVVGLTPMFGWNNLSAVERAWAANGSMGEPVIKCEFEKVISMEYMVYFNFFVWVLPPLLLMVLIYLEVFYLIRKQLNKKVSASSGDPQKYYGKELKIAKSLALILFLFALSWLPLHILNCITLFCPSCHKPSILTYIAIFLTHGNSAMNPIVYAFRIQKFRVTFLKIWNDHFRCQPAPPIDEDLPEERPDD

[2] = target: T2, Adenosine receptor A1 (Homo sapiens, UniProt P30542); assay: Effective dose as dissociation of [3H]N6-cyclohexyladenosine ([3H]CHA) from CHO-K1 membrane after treatment with allosteric enhancer and (R)-PIA
T2 sequence (P30542 whole entry): T1 sequence (whole entry)

[3] = target: T1, Adenosine receptor A1 (Homo sapiens); assay: Inhibition of antagonist [3H]-CPX binding to Adenosine A1 receptor membrane at 100 uM
In short: (§1)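 Human A1AR membranes from CHO cells were incubated with 2 nM [3H]CPX and test agent (100 μM) for 90 min at room temperature. Inhibition of equilibrium antagonist binding was then measured.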

[4] = target: T1, Adenosine receptor A1 (Homo sapiens); assay: Inhibition of antagonist [3H]CPX binding to Adenosine A1 receptor membrane at 100 uM; in short: as §1

Row | Activity [1] [%] | Structure (SMILES) | further results
1 | 13.4 | Cc1ccc(-c2c(-c3ccccc3)sc(N)c2C(=O)c2ccccc2)cc1 | 
2 | 11.9 | Nc1sc(-c2ccccc2)c(-c2ccc(Cl)cc2)c1C(=O)c1cccc2ccccc12 | 
3 | 18.6 | Nc1sc(-c2ccccc2)c(-c2ccccc2)c1C(=O)OCc1ccccc1 | 
4 | 1.5 | Nc1sc(-c2ccccc2)c(-c2ccccc2)c1C(=O)c1ccc(-c2ccccc2)cc1 | 
5 | 3.6 | Cc1ccc(-c2c(-c3ccccc3)sc(N)c2C(=O)c2ccc(-c3ccccc3)cc2)cc1 | 
6 | 10.8 | Nc1sc(-c2ccccc2)c(-c2ccccc2)c1C(=O)c1ccc(Cl)cc1 | 
7 | 9.4 | Nc1sc(-c2ccccc2)c(-c2ccccc2)c1C(=O)c1cccc(Cl)c1 | 
8 | 1.9 | Cc1ccc(-c2c(-c3ccccc3)sc(N)c2C(=O)Cc2ccccc2)cc1 | 
9 | 4.2 | Nc1sc(-c2ccccc2)c(-c2ccccc2)c1C(=O)c1ccc2ccccc2c1 | 
10 | 14.1 | Nc1sc(-c2ccccc2)c(-c2ccccc2)c1C(=O)N(Cc1ccccc1)Cc1ccccc1 | 
11 | 52.3 | Nc1sc(-c2ccccc2)c(-c2ccccc2)c1C(=O)c1cccc2ccccc12 | 
12 | 10.5 | Nc1sc(-c2ccccc2)c(-c2ccc(Cl)cc2)c1C(=O)c1ccc(-c2ccccc2)cc1 | 
13 | 5.6 | Nc1sc(-c2ccccc2)c(-c2ccc(Cl)cc2)c1C(=O)c1ccccc1 | 
14 | 10.7 | Nc1sc(-c2ccccc2)c(-c2ccccc2)c1C(=O)c1ccccc1 | 
15 | 10.9 | Cc1ccc(-c2c(-c3ccccc3)sc(N)c2C(=O)c2ccc3ccccc3c2)cc1 | 

The remaining lines, values behind:

Row | Structure (SMILES) | Activity [1] [%] | further results
16 | Cc1ccc(-c2c(-c3ccccc3)sc(N)c2C(=O)c2cccc(Cl)c2)cc1 | 8.1 | 
17 | Nc1sc(Br)c(-c2ccc(-c3ccccc3)cc2)c1C(=O)c1ccccc1 | 42.7 | 
18 | Nc1sc(Br)c(-c2ccc(C(F)(F)F)cc2)c1C(=O)c1ccccc1 | 80.4 | 
19 | Cc1ccc(-c2c(-c3ccccc3)sc(N)c2C(=O)OCc2cccc(C(F)(F)F)c2)cc1 | 62.6 | 
20 | Nc1sc(-c2ccccc2)c(-c2ccc(Cl)cc2)c1C(=O)c1ccc(Cl)cc1 | 8.7 | 
21 | Nc1sc(-c2ccccc2)cc1C(=O)OCc1ccccc1 | 8 | 
22 | Cc1ccc(-c2c(-c3ccccc3)sc(N)c2C(=O)c2ccc(Cl)cc2)cc1 | 8.4 | 
23 | CCOC(=O)c1c(N)sc(-c2ccccc2)c1-c1ccc(Cl)cc1 | 42.1 | 
24 | Nc1sc(-c2ccccc2)c(-c2ccccc2)c1C(=O)OCc1cccc(C(F)(F)F)c1 | 48 | 
25 | Nc1sc(Br)c(-c2ccc3ccccc3c2)c1C(=O)c1ccccc1 | 49.7 | 
26 | N#Cc1ccc(-c2c(Br)sc(N)c2C(=O)c2ccccc2)cc1 | 20.3 | 
27 | Nc1sc(Br)c(-c2cccc([N+](=O)[O-])c2)c1C(=O)c1ccccc1 | 21.8 | 
28 | Nc1sc(Br)c(-c2ccc([N+](=O)[O-])cc2)c1C(=O)c1ccccc1 | 68.3 | 
29 | Nc1sc(Br)c(-c2cccc(C(F)(F)F)c2)c1C(=O)c1ccccc1 | 91 | EC50 [2]: 6.36 µM; inhibition [3]: 29%
30 | CCOC(=O)c1c(N)sc(Br)c1-c1cccc([N+](=O)[O-])c1 | 26 | 
31 | Cc1sc(N)c(C(=O)c2cccc(C(F)(F)F)c2)c1C | 19 | inhibition [4]: 85%
